Bioassay records from PubChem.
Sampled rows, rich in hits. Any-hit rate of the full collection: about 2%.
CDK5 p35 inh – inhibitors of human CDK5/p35 kinase, primary screen, biochemical, single concentration | Cyclin-dependent kinase 5 (Homo sapiens) + Cyclin-dependent kinase 5 activator 1 (Homo … | Recombinant CDK5/p35, ADP-Glo luminescence, 60 min | inhibition, % at 10 µM | 0.01% of 330,000 active;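 active = highest replicate inhibition of at least 50% and at least 75% of replicates reaching 50%; inconclusive = only one of the two criteria met; inactive = both criteria failed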
Target sequence (Q00535 whole entry, looked up): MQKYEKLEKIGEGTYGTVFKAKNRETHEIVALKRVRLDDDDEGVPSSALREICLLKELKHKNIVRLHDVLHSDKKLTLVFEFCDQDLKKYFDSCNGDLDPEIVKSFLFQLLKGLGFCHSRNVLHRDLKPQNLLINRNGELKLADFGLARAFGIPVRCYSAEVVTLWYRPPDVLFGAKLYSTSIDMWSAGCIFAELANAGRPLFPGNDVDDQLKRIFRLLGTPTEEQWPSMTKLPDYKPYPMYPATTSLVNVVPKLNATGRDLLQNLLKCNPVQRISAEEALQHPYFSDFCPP
Target sequence (Q15078 whole entry, looked up): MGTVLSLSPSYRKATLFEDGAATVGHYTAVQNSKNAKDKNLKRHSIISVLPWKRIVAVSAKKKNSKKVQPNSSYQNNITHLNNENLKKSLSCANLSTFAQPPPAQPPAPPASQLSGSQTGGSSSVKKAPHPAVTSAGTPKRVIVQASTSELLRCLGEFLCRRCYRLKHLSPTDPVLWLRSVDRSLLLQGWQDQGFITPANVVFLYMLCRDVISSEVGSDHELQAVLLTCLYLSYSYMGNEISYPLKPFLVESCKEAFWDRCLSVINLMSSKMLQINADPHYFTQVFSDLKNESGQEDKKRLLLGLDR
SR-BI DiI-HDL act – activators of SR-BI mediated DiI-HDL uptake, primary screen, ldlA[mSR-BI] CHO cells, DiI fluorescence; 3 h; 100 = double the neutral-control signal; activation, % at 12.5 µM; 0.096% of 320,000 active; AID 504775, 2011;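 active = mean replicate activation of at least 60% and every replicate at or above 60%; inconclusive = mean or all-replicate condition met, but not both; inactive = mean below 60% and not all replicates reaching 60%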
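Test system: SR-BI-overexpressing, LDLR-lacking CHO cells. Measured by: DiI fluorescence, bottom read. Medium: Ham's F12 with 0.5% BSA, HEPES 25 mM, pH 7.4. Timing: 3 h uptake period with compound, 37 °C.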
dFosB activator – activators of delta FosB homodimer, primary screen, biochemical, fluorescence polarization, TAMRA-CDK5 oligo, single point | activation, % at 25 µM | 0.99% of 340,000 active | Protein FosB (Mus musculus), P13346 | purified delta FosB; percent of positive-control signal above neutral wells;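 active = mean activation above about 17%, with every replicate also reaching it, limit read from the data, passing the limit was not always enough; inconclusive = only one of the two conditions met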
SR-BI DiI inh – inhibitors of SR-BI mediated HDL lipid uptake, primary screen, ldlA[mSR-BI] cells, fluorescence, single point | Scavenger receptor class B member 1 (Mus musculus), Q61009 | ldlA[mSR-BI] CHO cells, DiI-HDL uptake fluorescence, 3 h | inhibition, % at 12.5 µM | 0.96% of 320,000 active | AID 488896, 2010;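 active = mean replicate inhibition of at least 70% and a set share of replicates each scoring 70 or more; inconclusive = meets just one of the two criteria; inactive = fails both criteria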
Hits are given with their value; – = inactive; ? = inconclusive; · = no result shown.

SMILES | CDK5 p35 inh | SR-BI DiI-HDL act | dFosB activator | SR-BI DiI inh
COC(=O)C(c1ccccc1)N(Cc1cccc(CN(C(C(=O)OC)c2ccccc2)S(C)(=O)=O)c1)S(C)(=O)=O (stereo not drawn) | – | – | – | –
Cc1ccccc1C(=O)NNC(=S)NC(=O)c1ccccc1 | – | – | – | –
CN(C)c1ccc(/C=C2\N=C(C(C)(C)C)OC2=O)cc1 | – | – | – | –
COc1ccc(NC(=O)CN(C)C(=O)CNC(=O)c2ccc3ccccc3c2)cc1 | – | – | – | –
CC(C)(C)C1CCC2(CC1)C(Nc1cccc(C(F)(F)F)c1)=NC(=S)N2CC#N (stereo not drawn) | – | 152 | – | –
Cc1cc(NC(=S)N(CCN2CCCCC2)Cc2ccco2)ccc1Cl | – | – | – | –
COc1ccc(NC(=O)CN(C)C(=O)CN2C(=O)C3CCCCC3C2=O)cc1 (stereo not drawn) | – | – | – | –
O=C(COC(=O)C1CCCC1)Nc1ncc(Cl)cc1Cl | – | – | – | –
O=C(CC1CCCC1)Nc1cc(C(F)(F)F)ccc1-n1cncn1 | – | – | – | –
Cc1cc(C)c(NC(=O)Cn2cnc3c(oc4ccccc43)c2=O)c(C)c1 | – | – | 52 | –
CC(Sc1ccc(Cl)cc1)C(=O)NNC(=O)c1ccccc1O (stereo not drawn) | – | – | – | 97.0
COC(=O)c1scc(C)c1NS(=O)(=O)c1ccc(NC(C)=O)cc1 | – | – | – | –
CCCC(=O)Nc1nc(-c2ccc3c(c2)CCN3S(C)(=O)=O)cs1 | – | – | – | –
O=C(OCC(=O)N1CCc2ccccc2C1)c1ccc(F)cc1Cl | – | – | – | –
CN(C)C(CNC(=O)c1ccc2nccnc2c1)c1ccco1 (stereo not drawn) | – | – | – | –
CN(C)c1ccc(N=Nc2nc3ccccc3n2C)cc1 | – | · | 20.6 | ·
COc1ccc(/C=N\NC(=O)c2ccccc2Br)cc1COc1ccc(F)cc1 | – | – | ? | 79
COc1cc2c(cc1OC)C(C)N(C(=O)c1cccs1)CC2 (stereo not drawn) | – | – | – | –
CCn1c2ccccc2c2cc(NC(=O)c3cccc([N+](=O)[O-])c3)ccc21 | – | – | – | 80
CCc1ccc(NC(=S)Nc2ccc3[nH]c(=O)[nH]c3c2)cc1 | – | · | – | ·
COc1ccc(NC(=S)N(CCCN2CCCC2)Cc2cccn2Cc2ccc(Cl)cc2)cc1Cl | – | – | 47.8 | –
N/C(CC(=O)NC1CCCCC1)=N\OCC(=O)Nc1ccc(Cl)c(Cl)c1 | – | – | – | –
Cc1noc(C)c1C(=O)Nc1nnc(CC(C)C)s1 | – | – | – | –
CC(=O)Nc1ccc(/C(C)=N/Nc2nc(Nc3ccccc3)nc(N3CCOCC3)n2)cc1 | – | – | – | 85
CC(C)(C)SCCNC(=O)c1ccc(Cl)c([N+](=O)[O-])c1 | – | 79.1 | – | –
SMILES | CDK5 p35 inh | SR-BI DiI-HDL act | dFosB activator | SR-BI DiI inh
Cn1c(=O)c(=O)n(C)c2cc(S(=O)(=O)CCC(=O)Nc3ccc(C(F)(F)F)cc3)ccc21 | – | – | – | –
COc1ccccc1-c1cc(C(=O)N/N=C/c2ccc(C)s2)c2ccccc2n1 | – | – | – | 77
Cc1ccc(-c2cc(-c3ccco3)c3c(N)c(C(=O)NN)oc3n2)cc1 | – | – | – | 78
Cc1cccc(OCC(=O)NCC(=O)N/N=C/c2ccc(O)cc2O)c1 | – | · | 17.3 | ·
COCc1cc(C)nc2sc(C(=O)Nc3ccccc3Br)c(N)c12 | – | – | – | 79
Cc1ccc(NC(=S)N(CCCN2CCCC2)Cc2cccn2Cc2ccc(Cl)cc2)cc1C | – | – | 31.6 | –
COc1cc(/C=N/NC(=O)c2ccc3c(c2)OCO3)ccc1O | – | – | – | –
Cc1ccccc1-n1c(=O)cc(NCc2ccc3c(c2)OCO3)[nH]c1=O | – | – | – | –
O=C1C2C3C=CC(C3)C2C(=O)N1c1ccccc1 (stereo not drawn) | – | – | – | –
CC(=O)c1ccc(OCC(O)CN2CCN(S(=O)(=O)c3c(C)c(C)cc(C)c3C)CC2)cc1 (stereo not drawn) | – | – | – | 85.6
O=C(N/N=C/c1ccc([N+](=O)[O-])o1)c1cc(-c2cccc(Br)c2)nc2ccccc12 | – | – | – | 105
Cc1ccc(NC(=O)c2cccc(F)c2)cc1S(=O)(=O)N1CCCCCC1 | – | – | – | –
COc1ccc(C)c2sc(=NC(=O)c3ccccc3)n(C)c12 | – | – | – | 74
CCC(C)N(C(=O)COC(=O)CNC(=O)c1sc2ccccc2c1Cl)C1CCS(=O)(=O)C1 (stereo not drawn) | – | – | – | –
Nc1c(C(=O)NCc2ccc3c(c2)OCO3)nnn1Cc1cccc(F)c1 | – | · | – | ·
COc1cc(/C=C2\SC(N)=NC2=O)ccc1OCC(=O)Nc1ccc(C)cc1 | – | – | 79.1 | –
CCCCC1OC23CCCCC2C(C#N)(C(=N)O3)C1(C#N)C#N (stereo not drawn) | – | 80.8 | – | –
COc1ccc(CNC(=O)c2ccc(CS(=O)(=O)c3ccc(Br)cc3)o2)cc1 | – | – | – | –
COc1c(/C=N/Nc2ccc([N+](=O)[O-])cc2[N+](=O)[O-])c(C)nn1-c1ccccc1 | – | – | – | –
Cc1ccc(-c2nn(-c3cc(N4CCNCC4)ccc3[N+](=O)[O-])c(=O)c3ccccc23)cc1 | – | – | 35.0 | –
COc1cc(/C=N/NC(=O)c2cc(C)oc2C)ccc1OCc1ccccc1 | – | – | – | 79
COc1ccc(Cn2c(SCc3ccc(C)cc3)nc3cc(OC)c(OC)cc3c2=N)cc1Cl | – | – | 59 | –
CCN1CCN(CCCN(Cc2ccco2)C(=S)Nc2ccc(Cl)c(C)c2)CC1 | – | – | – | –
Cc1csc(=O)n1CCC(=O)OCC(=O)NCc1ccc(F)cc1 | – | – | – | –
CCN(CC(=O)NCc1cccs1)C(=O)c1cccc(S(=O)(=O)N(CC)c2ccccc2)c1 | – | – | – | –
SMILES | CDK5 p35 inh | SR-BI DiI-HDL act | dFosB activator | SR-BI DiI inh
COCCSc1ccccc1C(=O)Nc1ccc([N+](=O)[O-])cc1OC | – | – | – | 81
COc1ccc([N+](=O)[O-])cc1NC(=O)c1cn(-c2ccc(Cl)cc2)c(=O)c2ccccc12 | – | – | – | 74
CCN1/C(=C\c2ccc3cc(C)ccc3[n+]2CC)Sc2cc(C)c(C)cc21 | – | – | – | 85.1
Cc1ccccc1CNC(=O)c1ccc(Cl)c([N+](=O)[O-])c1 | – | – | – | –
Oc1ccc(F)cc1-c1cc(-c2ccc3c(c2)OCCO3)n[nH]1 | – | – | – | 79
CCOc1cc(/C=C/c2ccc3cccc([N+](=O)[O-])c3n2)ccc1O | – | – | – | 81
O=C(O)c1cc(S(=O)(=O)N2CCN(C(=O)c3ccco3)CC2)c(Cl)cc1Cl | – | · | – | ·
CC(C)(C)c1ccc(NC(=O)CN2C(=O)NC(C)(C3CC3)C2=O)cc1 (stereo not drawn) | – | – | – | –
NC(=S)N=Nc1c(O)n(CCCl)c2ccccc12 | – | – | – | –
Cc1cc2oc3c(c(=O)c2cc1C)C(c1ccc(F)cc1)N(CCCN1CCOCC1)C3=O (stereo not drawn) | – | – | ? | –
